Screening results (PubChem)
Compounds with a hit are over-represented: about 11% of the library has one in this group of screens.
Diaph act CS = diaphorase activation or chemical reduction counter-screen; 0.005% of 190,000 active; activation factor at 20 µM; AID 1229; Diaphorase/resazurin coupled assay, resorufin fluorescence, 16 min; stronger effect = higher value; 1 = vehicle wells, 0 = NADH-free wells;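 active = diaphorase activity raised at least twofold by the compound at 20 µM; inactive = activation factor below 2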
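Assay system: bacterial diaphorase enzyme (C. kluyveri) / Input: enzyme 0.07 U/mL final / Medium: 50 mM HEPES pH 7.4 with 4.542 mM MgCl2, 0.005% Tween 20 / Doses: single compound dose of 20 µM, 1% DMSO final / Incubation: 16 min enzyme reaction, ambient temperature / Signal: fluorescence, excitation 544 nm and emission 590 nm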
Diaph inh CS = diaphorase inhibition or chemical oxidation counter-screen | diaphorase resazurin-to-resorufin fluorescence, NADH, 16 min; bacterial (C. kluyveri) enzyme, not human | inhibition, % at 20 µM | 0.69% of 190,000 active | AID 1217;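 active = primary screen inhibition at 20 µM above a set limit, cut at about 50% in these data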;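 also: plate controls were DMSO with full reaction for no effect and wells lacking NADH for full effect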
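Benchmarks: positive control wells lacking NADH, neutral wells with DMSO only. System: bacterial diaphorase enzyme (C. kluyveri). Input: 0.14 U/mL diaphorase, enzyme working solution. Detection: resorufin fluorescence, excitation 544 nm, emission 590 nm. Times: 16-min room-temperature incubation before reading.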
L major viab = inhibitors of Leishmania major promastigote growth. Leishmania major promastigotes, resazurin fluorescence viability. inhibition, % at 10 µM. 9% of 200,000 active;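 also: promastigotes grown with compound for 44 hours at 28 °C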
G6PDH CS = L. mesenteroides G6PDH inhibition counter-screen; Purified L. mesenteroides G6PDH, diaphorase/resazurin coupled fluorescence, 45 min; inhibition, % at 5 µM; 0.12% of 200,000 active
WT yeast gro inh = growth inhibition of WT yeast, mitochondrial fusion screen | mitochondrial fusion phenotypic screen, WT strain | inhibition, % at 10 µM | 2.1% of 190,000 active; in the data active = inhibition above about 58%; tested in S. cerevisiae
Numbers without * were called inactive; / = no result given. Rule as the data show it, unless noted: active = inhibition above about 50%; inactive = the rest.

SMILES	Diaph act CS	Diaph inh CS	L major viab	G6PDH CS	WT yeast gro inh
CC1(C)NCCN2C(=O)CSC21 (stereo unspecified)	1	-2	-2	16	6
Cc1ccc(CN2C(=O)CN=C(c3ccccc3)c3ccccc32)cc1	1	3	57*	8	13
COc1ccc(NP(=O)(Oc2ccc(Cl)cc2)Oc2ccc(Cl)cc2)cc1OC	0.8	25	10	-5	65*
COc1cc(Br)cc(CN2CCN(C)CC2)c1O	0.9	9	76*	5	6
O=C(COc1ccccc1)N1CCN(C2CC3CCC2C3)CC1 (stereo unspecified)	1	3	72*	2	1
Cc1ccccc1NC1(C#N)CCCCC1	0.9	7	-5	-1	-25
C/C(=C\c1ccc(N(C)C)cc1)[N+](=O)[O-]	0.8	17	100*	-1	-9
Clc1cccc(CN2CCCCC2c2cccnc2)c1 (stereo unspecified)	0.9	11	90*	14	9
CC(C(=O)N1CCC2(CC1)OCCO2)C1Sc2ccccc2NC1=O (stereo unspecified)	0.9	9	0	-1	1
COC(=O)c1ccccc1-n1c(C)nc2ccccc2c1=O	1	3	-4	5	14
COc1cc2c(cc1/C=C/[N+](=O)[O-])OCO2	0.9	14	100*	14	38
COC(=O)C(O)(c1ccc(N(C)C(=O)c2ccc(Cl)c(Cl)c2)cc1)C(F)(F)F (stereo unspecified)	0.9	12	64*	-4	-4
CC(Cc1ccccc1)[n+]1cc(/N=C(\[O-])N(C)C)on1 (stereo unspecified)	0.9	8	-1	4	4
COc1cccc(CCNCc2ccc(SC)cc2)c1	0.9	7	51*	2	16
CCN1CCN(Cc2cc(Br)ccc2O)CC1	1	-3	85*	2	-41
Cc1cc(NC(=O)CCl)no1	0.9	11	39	1	-23
CN(C=O)CP(=O)(O)CN(C)C=O	0.8	17	-4	1	4
CN(C)c1ccc(/C=C2/C(=O)NC(=O)N(CCc3ccc(F)cc3)C2=O)cc1	1	-1	0	4	3
COc1ccc(CCNCc2ccncc2)cc1	0.8	16	90*	-3	-15
COCCOC(=O)C1=C(N)OC(C)=C(C(=O)OC)C12C(=O)Nc1ccccc12 (stereo unspecified)	0.9	6	-5	4	8
COC1=CCC2([N+](=O)[O-])CN(C)CC1([N+](=O)[O-])C2 (stereo unspecified)	1	-1	-4	6	-9
CCCC/C(C)=C/[C@@H](NP(=O)(c1ccccc1)c1ccccc1)c1ccccc1	0.9	12	25	21	91*
CN1/C(=C\C=Nc2ccccc2)C(C)(C)c2ccccc21	0.9	15	98*	11	-8
CC(NCC#Cc1ccccc1)C(O)c1ccccc1 (stereo unspecified)	1	-2	14	4	5
CN1CCN(c2ccc(Cl)cc2N)CC1	1	3	-3	8	18
SMILES	Diaph act CS	Diaph inh CS	L major viab	G6PDH CS	WT yeast gro inh
COCCCn1c(-c2ccc(OC)cc2)cc(C(=O)NC2CCCCCCC2)c1C	0.9	13	98*	4	55
COC(=O)C(O)(c1ccc(N(C)C)cc1)C(F)(F)F (stereo unspecified)	1	1	0	8	-13
CCN1CCN(Cc2cc(Br)cc(Br)c2O)CC1	1	2	73*	3	4
CCNC(=S)N1CCn2cccc2C1c1cccnc1 (stereo unspecified)	1	0	70*	3	-2
CCOC(=O)[C@]1(C#N)[C@@H]2C=CC(C(C)=O)=CN2[C@@H](C(N)=O)[C@@H]1c1ccsc1	0.8	23	-7	8	-7
C/C(=N\N1CCCCC1c1cccnc1)c1c(O)n(C2CCCCC2)c(=S)[nH]c1=O (stereo unspecified)	0.8	20	45	4	74*
CNc1cc(Cl)c2nonc2c1[N+](=O)[O-]	0.6	43	75*	6	54
CCCCn1c(=O)c(C(=O)NCc2ccncc2)c(O)c2ccccc21	0.9	12	89*	11	1
Clc1ccc(-c2nc3ccc(Cl)cn3c2CN2CCOCC2)cc1	1	0	53*	10	-6
O=C(N/N=C/c1c(O)n(-c2ccccc2)c(=O)[nH]c1=O)c1ccncc1	0.7	32	91*	9	14
OCC1(CO)COC(c2cccnc2)N1 (stereo unspecified)	0.9	6	-6	4	3
CCCCCn1c(=O)c(C(=O)Nc2cnccn2)c(O)c2ccccc21	0.9	10	98*	7	5
O=C1/C(=C/c2cc([N+](=O)[O-])ccc2Cl)N2CCC1CC2	1	-1	74*	0	-3
CCc1ccc(CN2CCN(Cc3cc(Br)ccc3O)CC2)cc1	0.8	15	81*	5	51
O=c1c2cc(Cl)cc(Cl)c2nc(CN2CCOCC2)n1-c1ccccc1F	1	-4	12	7	3
CCc1c(C)nc(N)nc1N1N=C1SCC(=O)OC	0.2	77*	-4	6	9
CCC(C)NC(=O)CN1C(=O)CN=C(c2ccccc2)c2ccccc21 (stereo unspecified)	1.1	-15	25	7	4
Cc1ccc(OCC(=O)NCCN2CCN(C(=O)COc3ccc(C)cc3)CC2)cc1	1.1	-9	-6	-7	-6
CC1(c2ccc(Cl)cc2Cl)OCC(Cn2cncn2)O1 (stereo unspecified)	1.1	-9	3	12	-6
Oc1ccc(Br)cc1CN1CCN(c2ccccc2)CC1	0.8	18	11	2	9
COc1c(C)cc(C(=O)C2CCCN(Cc3cnc(C)s3)C2)cc1C (stereo unspecified)	0.8	16	70*	13	23
CSCc1nnc2n1-c1ccc(Cl)cc1C(c1ccccc1)=NC2	0.9	6	94*	7	-14
Cc1cc2ccccc2c(=O)n1CC(=O)NCC(=O)N1CCC2(CC1)OCCO2	1.1	-13	0	-10	-5
CSc1ccc(CN2CCN(Cc3ccccc3Cl)CC2)cc1	0.8	18	82*	8	34
O=C(O)c1cccc2nc3ccccc3nc12	0.8	20	100*	8	11
